This is an account of results in ChEMBL document CHEMBL1156609, “9-N-Substituted berberine derivatives: stabilization of G-quadruplex DNA and down-regulation of oncogene c-myc” (Bioorg Med Chem, 2008).

The species named for assay [1] is Homo sapiens. Description: Binding affinity to duplex F10T DNA assessed as change melting temperature at 2.0 uM by FRET melting assay.
Assay [2] is filed under the species Homo sapiens. Nature of the assay: Binding affinity to human c-myc G-quadruplex Pu18 DNA assessed as change melting temperature at 2.0 uM by FRET melting assay. In short, it runs like this: (§1)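 FRET melting of dual-labelled Pu18 (5'-FAM/3'-TAMRA), 0.2 μM, in 10 mM Tris–HCl pH 7.2 with 0.2 mM KCl, compound 2.0 μM; fluorescence recorded on a real-time PCR instrument; Tm read from melting curves, ΔTm relative to no-compound control.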

Assay [3] can be described thus: Inhibition of human c-myc G-quadruplex Pu27 DNA amplification at 5.0 uM by PCR-stop assay. A digest of the protocol: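 PCR-stop: Pu27 template with complementary oligomer in 1× PCR buffer, 0.16 mM dNTP, 2.5 U Taq, compound at 1.0, 2.5, 4.0 or 5.0 μM; 94 °C 3 min, then 30 cycles of 94/58/72 °C for 30 s each; products on 15% native PAGE in TBE, silver stained.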

The species named for assay [4] is Homo sapiens. Description: Binding affinity to human c-myc G-quadruplex Pu18 DNA assessed as melting temperature at 2.0 uM by FRET melting assay. A digest of the protocol:
as §1

Assay [5] is described as follows: Binding affinity to duplex F10T DNA assessed as melting temperature at 2.0 uM by FRET melting assay.
A further assay deals with NCI. Description: Cytotoxicity against human NCI cells by MTT assay. The class given is functional, cell-based. In short, it runs like this:
(§2)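 MTT cytotoxicity assay against tumour cells; IC50 taken as mean of three independent assays.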

Assay [6] is described as follows: Cytotoxicity against human GLC cells by MTT assay. The class given is functional, cell-based. A digest of the protocol:
as §2

Assay [7] relates to HL-60. Description: Inhibition of human c-myc gene transcription in HL60 cells at 0.7-1.7 uM after 4 days by RT-PCR. The class given is functional, cell-based.
The species entered for assay [8] is Homo sapiens. Description: Induction of G-quadruplex formation in human c-myc Pu27 DNA at 10 uM […] by gel electrophoresis.
Assay [9] concerns HL-60. Description: Antiproliferative activity against human HL60 cells assessed as cell count and viability at 5 to 10 uM. The class given is functional, cell-based. In short, it runs like this: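 HL60 cells (RPMI-1640, 10% FBS, penicillin/streptomycin, 37 °C, 5% CO2), about 5000 per well, given freshly dissolved compound at 0–10 μM for 4 days, re-dosed at day 5 for a further 4 days; cell count and viability by trypan blue exclusion daily from day 1 to day 8.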

Activity calls are given as the source filed them. The rule behind the calls is not given here.

Turning to `COc1ccc2cc3[n+](cc2c1NCCN1CCCCC1)CCc1cc2c(cc1-3)OCO2`, the ΔTm in the assay listed under Homo sapiens [1] was 0 °C; in the assay filed under Homo sapiens [2] it was 20 °C. For the same compound, the IC50 in assay [3] came out at 4 µM; in the assay with NCI, 22 µM; in assay [6] it was 38 µM. The Tm in the assay filed under Homo sapiens [4] stood at 74 °C; in assay [5], 58 °C.

For the compound `COc1ccc2cc3[n+](cc2c1NCCCN1CCOCC1)CCc1cc2c(cc1-3)OCO2`, the ΔTm came out at 0 °C in the assay filed under Homo sapiens [1] and 17 °C in the assay filed under Homo sapiens [2]. For the same compound, the IC50 turned out to be 4.8 µM in [3], 85 µM in the assay on NCI and 102 µM in assay [6]. In addition, the values for the Tm (in the assay filed under Homo sapiens [4]; in assay [5]) were 71 °C and 58 °C, respectively.

Take `COc1ccc2cc3[n+](cc2c1NCCc1ccccc1)CCc1cc2c(cc1-3)OCO2`: the ΔTm stood at 1 °C in the assay listed under Homo sapiens [1] and 20 °C in the assay filed under Homo sapiens [2]. In addition, the IC50 was 3.6 µM in assay [3], 2 µM in the assay on NCI and 18 µM in [6]. Moreover, the values for the Tm (in the assay filed under Homo sapiens [4]; in assay [5]) were 74 °C and 59 °C, respectively.

For `COc1ccc2cc3[n+](cc2c1NCCN(C)C)CCc1cc2c(cc1-3)OCO2`, the ΔTm in the assay filed under Homo sapiens [1] was 0 °C; in the assay filed under Homo sapiens [2], 19 °C. For the same compound, the IC50 in assay [3] amounted to 3.9 µM; in the assay on NCI, 36 µM; in [6], 56 µM. For the same compound, the Tm in the assay filed under Homo sapiens [4] is 73 °C; in assay [5], 58 °C.

Consider `COc1ccc2cc3[n+](cc2c1NCCCN1CCCC1)CCc1cc2c(cc1-3)OCO2`, for which the ΔTm turned out to be 2 °C in the assay listed under Homo sapiens [1] and 25 °C in the assay filed under Homo sapiens [2]. Also, the IC50 in assay [3] came to 2.3 µM; in the assay with NCI, 22 µM; in assay [6], 32 µM. In addition, the Tm was 78 °C in the assay filed under Homo sapiens [4] and 60 °C in [5].

Turning to `COc1ccc2cc3[n+](cc2c1NCCN1CCOCC1)CCc1cc2c(cc1-3)OCO2`, the results for the ΔTm in the assay listed under Homo sapiens [1] and in the assay listed under Homo sapiens [2] were 1 °C and 18 °C, respectively. For the same compound, the IC50 turned out to be 7.1 µM in [3], 50 µM in the assay on NCI and 50 µM in assay [6]. Further, the results for the Tm (in the assay listed under Homo sapiens [4]; in assay [5]) were 72 °C and 59 °C, respectively.

On to `COc1ccc2cc3[n+](cc2c1NCCCN1CCCCC1)CCc1cc2c(cc1-3)OCO2`, for which the values for the ΔTm in the assay listed under Homo sapiens [1] and in the assay filed under Homo sapiens [2] were 1 °C and 24 °C, respectively. Moreover, the results for the IC50 (in assay [3]; in the assay on NCI; in [6]) were 3.2 µM, 38 µM and 69 µM, respectively. Further, the Tm stood at 78 °C in the assay listed under Homo sapiens [4] and 59 °C in [5].

`COc1ccc2cc3[n+](cc2c1NCCCCCCN)CCc1cc2c(cc1-3)OCO2`: the ΔTm in the assay listed under Homo sapiens [1] came to 2 °C; in the assay listed under Homo sapiens [2] it was 29 °C. In addition, the result in the assay with HL-60 [7], in the assay listed under Homo sapiens [8] and in the assay on HL-60 [9] was Active. Also, the IC50 in assay [3] was determined as 2 µM; in the assay with NCI, 4 µM; in assay [6] it was 9 µM. Besides, the results for the Tm (in the assay filed under Homo sapiens [4]; in assay [5]) were 83 °C and 60 °C, respectively.

For the compound `COc1ccc2cc3[n+](cc2c1NCCCN(C)C)CCc1cc2c(cc1-3)OCO2`, the ΔTm in the assay filed under Homo sapiens [1] is 1 °C; in the assay filed under Homo sapiens [2] it was 20 °C. Further, the IC50 in assay [3] worked out at 3.3 µM; with NCI it was 29 µM; in assay [6], 64 µM. Besides, the values for the Tm (in the assay listed under Homo sapiens [4]; in assay [5]) were 74 °C and 59 °C, respectively.

Consider `COc1ccc2cc3[n+](cc2c1NCCO)CCc1cc2c(cc1-3)OCO2`, for which the ΔTm in the assay listed under Homo sapiens [1] came out at 0 °C; in the assay listed under Homo sapiens [2], 12 °C. The IC50 in assay [3] came to 5.5 µM; in the assay on NCI, 35 µM; in assay [6], 51 µM. The results for the Tm (in the assay filed under Homo sapiens [4]; in assay [5]) were 66 °C and 58 °C, respectively.

`COc1ccc2cc3[n+](cc2c1OC)CCc1cc2c(cc1-3)OCO2`: the values for the ΔTm in the assay listed under Homo sapiens [1] and in the assay listed under Homo sapiens [2] were 2 °C and 1 °C, respectively. Also, the Tm in the assay listed under Homo sapiens [4] worked out at 55 °C.
